Screens deposited in PubChem by several laboratories.
The list is not random: actives were taken first. Their share in the collection is about 2.4%.
697 NFkB inh – inhibitors of PMA/ionomycin-induced NF-kB reporter, 697 cells, primary screen, B-cell NF-kB inhibitor project, cell-based, luminescence, uHTS; 697 B-cell NF-kB luciferase reporter, 16 h; inhibition, % at 4 µM; 330,000 tested, 0.33% active; AID 435022, 2010; in the data active = inhibition above about 35%
aDG glyco up – activators of alpha-DG glycosylation, primary screen, uHTS, Pro5-aDG cells, AlphaScreen; alpha-DG glycosylation AlphaScreen (IIH6); 0% Pro5, 100% B10-LARGE cell signal; 360,000 tested, 0.22% active; AID 624168, 2012; activation, % at 10 µM;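 active = activation of at least 8% versus controls, or a plate z-score of at least 8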;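 also: Pro5 are CHO cells carrying HIG-tagged alpha-DG that lacks glycosylation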
NR2E3 ag-1 – inhibitors of NR2E3-RetCOR corepressor binding, primary screen, NR2E3 agonist project, biochemical, TR-FRET, GST-NR2E3, biotin-RetCOR. inhibition of corepressor binding, % at 4.78 µM. AID 2300, 2010. Photoreceptor-specific nuclear receptor (Homo sapiens), Q9Y5X4. 1536-well. 320,000 tested, 0.12% active;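 active = percent inhibition above the cutoff of mean plus 3 SD of all tested compounds, set per screening campaign, cut at about 20% in these data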
Target sequence (Q9Y5X4 whole entry, looked up): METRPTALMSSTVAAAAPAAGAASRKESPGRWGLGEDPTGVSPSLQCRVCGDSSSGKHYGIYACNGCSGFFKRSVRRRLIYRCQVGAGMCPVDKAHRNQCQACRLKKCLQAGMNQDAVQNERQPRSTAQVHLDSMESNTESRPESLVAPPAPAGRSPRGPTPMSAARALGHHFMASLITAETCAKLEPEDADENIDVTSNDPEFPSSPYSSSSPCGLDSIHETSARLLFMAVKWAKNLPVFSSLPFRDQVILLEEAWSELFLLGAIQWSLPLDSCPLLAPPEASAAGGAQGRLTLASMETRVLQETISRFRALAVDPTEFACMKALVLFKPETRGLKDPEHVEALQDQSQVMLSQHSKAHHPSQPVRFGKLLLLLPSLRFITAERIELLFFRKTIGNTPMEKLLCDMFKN
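Material: NR2E3–RetCOR corepressor complex / Amount: 1.35 nM GST-NR2E3 / Medium: Tris pH 7.5 / Compound: single nominal compound dose of 4.8 µM / Incubation: 5 h at 4 °C / Technique: TR-FRET, Eu(K)-anti-GST donor, streptavidin-D2 acceptor, ex 340, em 617/671 nm / Read-out basis: percent loss of FRET ratio relative to control wells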
NR2E3 ag-2 – NR2E3 agonists in two-hybrid cells, primary screen, cell-based, luminescence, CHO-S, Gal4-NCOR/VP16-NR2E3. inhibition of corepressor binding, % at 3.98 µM. Photoreceptor-specific nuclear receptor (Homo sapiens), Q9Y5X4. luciferase. 360,000 tested, 0.35% active;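 active = inhibition above the mean of all tested compounds plus 3 SD, cut at about 70% in these data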;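 also: higher means lower luciferase signal from less NR2E3 corepressor binding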
MPTP block – mitochondrial permeability transition pore inhibitors, primary screen, biochemical, isolated mouse mitochondria, absorbance; Ca2+ swelling absorbance, 30 min; inhibition, % at 10 µM; 360,000 tested, 1.4% active;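 active = inhibition of 50% or more, scaled per plate between neutral and stimulator controls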
Jurkat NFkB inh – inhibitors of induced NF-kB luciferase reporter, primary screen, TCR NF-kB activation inhibitor project, cell-based, luminescence, uHTS | Jurkat, PMA/ionomycin-induced NF-kB luciferase reporter | inhibition, % at 4 µM | 330,000 tested, 0.53% active | AID 435003, 2010; in the data active = inhibition above about 50%
Hits are given with their value; i = inactive; nt = not tested or not shown; ! = not active in a repeat.

SMILES | 697 NFkB inh | aDG glyco up | NR2E3 ag-1 | NR2E3 ag-2 | MPTP block | Jurkat NFkB inh
O=C(c1ccco1)N1CCN(C(=O)c2cc(-c3ccncc3)nc3ccc(Br)cc23)CC1 | i | i | i | i | i | i
CCOc1ccc(OCC)c(NC(=O)CSc2nc3cccnc3n2C)c1 | i | i | i | i | i | i
C[C@@H]1O[C@H](C2CCCC2)CC2=C1C(=O)OC(C)(C)O2 | nt | i | nt | i | i | nt
Nc1c(S(=O)(=O)c2ccccc2)c2nc3ccccc3nc2n1Cc1ccco1 | i | 18.9 | i | i | i | i
COc1ccc(Nc2cc(C(=O)NCCCN3CCOCC3)c3ccccc3n2)cc1 | i | i | i | i | i | i
CCc1ccccc1NC(=O)CN(C)C(=O)Cn1cc(C(F)(F)F)cc(Cl)c1=O | i | i | i | i | i | i
Cc1ccc(NC(=S)Nc2ccc3[nH]c(=O)[nH]c3c2)cc1 | i | i | i | i | i | i
CC(C)Sc1cc(N2CCCC2)nc(-c2ccccc2)n1 | i | i | i | i | i | i
CC(=O)c1cccc(NS(=O)(=O)c2ccc(C(=O)Nc3ccccc3)cc2)c1 | i | i | i | 75.0 | i | i
COc1ccc2occ(C(=O)c3coc4ccc(O)c(CN(C)C)c34)c2c1 | i | 9.1 | i | i | i | i
Cc1ccc(NC(=O)c2cc(-c3cc(Cl)ccc3O)n[nH]2)cc1C | i | i | nt | i | i | i
CCOC(=O)c1c(C)oc2c1C(=O)c1ccccc1C2=O | i | 9.7 | i | i | i | i
CC(Oc1ccc(Cl)cc1Cl)c1nc(-c2ccc(NC(=O)c3cccnc3)cc2)no1 (stereo not given) | i | 14.4 | i | i | i | i
O=c1c(Br)c(NCc2ccccc2)cnn1-c1ccc(F)cc1 | i | i | i | i | i | i
O=C(O)CSc1cc(NS(=O)(=O)c2ccc(Cl)cc2)c2ccccc2c1O | nt | 3.8 | i | i | i | nt
CCc1cc2c(=O)n(Cc3ccco3)c(SCC(=O)NCC3CCCO3)nc2s1 (stereo not given) | i | i | i | i | i | i
Cc1cc(C)cc(NC(=O)Cn2nnc(C(=O)NCc3ccc(F)cc3)c2N)c1 | i | i | i | i | i | i
CCOC(=O)C1CCN(C(=S)Nc2cc(OC)c(OC)cc2C(=O)OC)CC1 | i | i | i | i | i | i
COc1ccc2c(c1)sc1nc(-c3ccccc3)cn12 | i | 14.0 | i | i | i | i
COC(=O)c1c(C)oc2ccc(N(C(=O)c3ccncc3)S(=O)(=O)c3ccccc3)cc12 | i | i | i | 70.5 | i | i
O=C(NC1=C(Nc2ccc(F)cc2)C(=O)c2ccccc2C1=O)c1ccc(Cl)cc1 | i | 5.4 | i | i | i | i
CCN1CCN(Cc2ccc(NC(=O)c3ccc(C)c(NC(=O)c4cncc(-c5cccs5)c4)c3)cc2C(F)(F)F)CC1 | nt | i | nt | 82.5 | i | nt
Nc1ncnc2c1ncn2C1C=C(CO)C(O)C1O (stereo not given) | nt | i | nt | 73.6 | i | nt
O=[N+]([O-])c1cc([N+](=O)[O-])c2oc(-c3ccccc3)c(Br)c2c1O | nt | i | nt | 100.2 | i | nt
O=C(NN1C(=O)c2cc(Br)ccc2NC1c1ccccc1Cl)c1ccncc1 (stereo not given) | i | i | i | i | i | i
SMILES | 697 NFkB inh | aDG glyco up | NR2E3 ag-1 | NR2E3 ag-2 | MPTP block | Jurkat NFkB inh
COc1ccc(S(=O)(=O)Nc2cc(SCC(=O)O)c(O)c3ccccc23)cc1 | i | 5.0 | i | i | i | i
CCNC(=S)Nc1ccc(Cl)cc1 | i | i | i | i | i | i
O=C(Nc1cccc(S(=O)(=O)Nc2ccccc2F)c1)c1ccco1 | i | i | nt | i | i | i
O=C(Nc1ccccc1)N(CCc1nc2ccccc2[nH]1)C1CCCC1 | i | i | i | i | i | i
N=c1n(CCN2CCCCC2)c2ccccc2n1CC(=O)c1ccc(Cl)c(Cl)c1 | i | 5.4 | i | i | i | i
CCCCn1c(CN2CCN(C(=O)c3ccco3)CC2)nc2c1c(=O)n(C)c(=O)n2C | i | 7.9 | i | i | i | i
O=C(Nc1ccccc1)Nc1nc(-c2ccc(F)c(F)c2)cs1 | i | i | i | i | i | i
Cn1nc(C(F)(F)F)c(/C=N/OC(=O)c2ccccc2Cl)c1SCc1ccccc1Cl | i | i | i | 72.8 | i | i
S=C(Nc1ccc(Nc2ccccc2)cc1)Nc1ccccn1 | i | 9.4 | i | i | i | i
CCN1CCN(c2cc(C)c3cc(NC(=O)CCC(=O)Nc4ccc(OC)c(OC)c4)ccc3n2)CC1 | i | i | i | i | i | i
COc1ccccc1NS(=O)(=O)c1cc(-c2cnc(C3CC3)o2)ccc1C | i | i | i | i | i | i
O=C1c2ccc3c4c(ccc(c24)C(=O)N1c1cccc(O)c1)C(=O)N(c1cccc(O)c1)C3=O | i | 4.0 | i | i | i | i
O=C(N[C@H]1CC[C@H](CCNS(=O)(=O)c2ccc(Cl)cc2)O[C@@H]1CO)c1cccc(F)c1 | nt | i | nt | nt | i | nt
CCOC(=O)c1sc(=NC(=O)c2cccc(Br)c2)n(C)c1C | i | i | i | i | i | i
Oc1ccc2ccccc2c1N=Nc1ccccc1F | i | i | i | i | i | i
Cc1cccc(Nc2nc(N)nc(CN3CCN(C)CC3)n2)c1 | i | i | i | i | i | i
CCC(C)Sc1cccc(-c2nc3cc(C)ccn3c2NC2CCCCC2)c1 (stereo not given) | i | 14.7! | nt | i | i | i
Cc1nnc2n(-c3ccccc3)c(=O)c3c4c(sc3n12)COC(C(C)C)C4 (stereo not given) | i | i | i | i | i | i
CCCCOc1ncnc2c1[nH]c1ccc(OCC)cc12 | i | i | i | i | i | i
CN1C2C=CC(=O)C1C1C(=O)N(c3ccccc3)C(=O)C12 (stereo not given) | nt | i | nt | i | i | nt
Clc1ccccc1COc1ccc(/C=N/n2cnnc2)cc1 | i | i | i | i | i | i
COc1ccc(C(=O)C(C)OC(=O)c2cccc(S(=O)(=O)Nc3cc(Cl)c(OC)cc3OC)c2)cc1 (stereo not given) | i | i | i | 79.6 | i | i
Cc1cn(S(=O)(=O)c2ccc(Br)c3ccccc23)cn1 | i | nt | 31.0 | nt | nt | i
Cc1cccc(C)c1OCC(=O)Nc1ccncc1 | i | i | i | i | i | i
CCOC(=O)c1cc(-c2cccc(O)c2)oc1C | nt | i | nt | i | i | nt
